How the values were obtained:
Glycine max [1] = assay: Inhibition of soybean lipoxygenase using arachidonic acid as substrate at 4 uM
Outline: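 Soybean lipoxygenase-15 screening kit with arachidonic acid as substrate and H2O2 as lipoxygenating agent in 0.1 M Tris-HCl, pH 7.4. Values are % inhibition, means of duplicate determinations, Student t-test.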

[2] = Cytotoxicity against mouse […] cells after 48 hrs by MTT assay; format: cell-based
Outline: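 J774 macrophages in DMEM (4 mM L-glutamine, 10% heat-inactivated FBS) were seeded at 1 × 10^5 cells/well and grown for 48 h at 37 °C, 5% CO2. They were then exposed to compounds at 25–400 µM for 48 h. MTT (0.1 mg/mL final) was added for 3 h, formazan was dissolved in DMSO/glycine buffer pH 10.5, and absorbance was read at 560 nm to give an IC50.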

HT-29 [3] = assay: Inhibition of TNFalpha-induced NF-kappaB activation expressed in human HT-29 cells coexpressing hrGFP at 100 uM after 24 hrs by propidium iodide staining-based flow cytometric analysis relative to control; format: cell-based
Outline: (§1)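 HT-29 cells stably expressing NF-κB-driven hrGFP given compound (DMSO <0.5%) for 2 h at the maximum non-cytotoxic concentration, then TNF-α at 3 ng/mL final for 18–24 h. Cells trypsinised and stained with propidium iodide; 5000 events gated on FSC/SSC. The %GFP-positive among PI-excluding live cells is normalised to TNF-α/DMSO control, ± SD.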

[4] = Solubility of the compound in soybean lipoxygenase assay buffer at pH 7.4 at >50 uM; format: physicochemical
Glycine max [5] = assay: Inhibition of soybean lipoxygenase using arachidonic acid as substrate at 50 uM
Outline: (§2)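 Soybean 15-lipoxygenase kit assay, arachidonic acid substrate, H2O2 as lipoxygenating agent in 0.1 M Tris-HCl pH 7.4. Single-point screen at 50 µM. IC50 found by varying concentration over 10–100 µM. Quercetin at 4 µM as positive control; duplicate means; Student t-test.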

HT-29 [6] = assay: Inhibition of NF-kappaB activation expressed in human HT-29 cells assessed as inhibition of TNFalpha-stimulated IL8 release at 100 uM after 24 hrs by flow cytometric analysis relative to control; format: cell-based
Outline: (§3)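 Reporter HT-29-NF-κB-hrGFP cells pretreated 2 h with compound (DMSO <0.5%) at the highest concentration with 100% survival, then stimulated with TNF-α (3 ng/mL final) for 18–24 h at 37 °C. IL-8 in clarified supernatant measured by flow cytometric bead assay (500 events). Expressed as % of TNF-α/DMSO control ± SD; thalidomide as reference.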

[7] = Cytotoxicity against human HT-29 cells expressing NF-kappaB-hrGFP assessed as highest non-cytotoxic dose for 100% cell survival after 24 hrs by MTT assay; format: cell-based; conditions: read-out: Activity
Outline: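 HT-29 cells stably carrying pNF-κB-hrGFP, seeded at 0.5 × 10^6/mL in DMEM with 10% FBS, grown 24 h at 37 °C, 5% CO2. Compounds added in DMSO (<0.5% v/v final) at 12.5–400 µM for 24 h. Viability by MTT reduction (2 h), formazan dissolved in DMSO/glycine buffer, read at 560 nm.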

HT-29 [8] = assay: Pro-inflammatory activity in NFkappaB-GFP transfected human HT-29 cells at 25 to 400 uM after 24 hrs by propidium iodide staining-based flow cytometric analysis; format: ADME, cell-based; conditions: ht-29, 24 h
Outline: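 Reporter HT-29-NF-κB-hrGFP cells given compound alone, without TNF-α, for 18–24 h at 37 °C after the same 2 h pre-incubation. GFP-positive live (propidium iodide-excluding) cells counted by flow cytometry; IL-8 in supernatant measured by bead-based flow cytometry.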

HT-29 [9] = assay: Inhibition of NF-kappaB activation expressed in human HT-29 cells assessed as inhibition of TNFalpha-stimulated IL8 release at 25 uM after 24 hrs by flow cytometric analysis relative to control; format: cell-based; outline: as §3
[10] = Inhibition of soybean lipoxygenase using arachidonic acid as substrate; design: species or system Glycine max; outline: as §2
HT-29 [11] = assay: Inhibition of TNF-alpha-induced NFkappaB activation expressed in human HT-29 cells coexpressing hrGFP at 25 uM after 24 hrs by propidium iodide staining-based flow cytometric analysis relative to control; format: cell-based; outline: as §1
HT-29 [12] = assay: Inhibition of TNFalpha-induced NF-kappaB activation expressed in human HT-29 cells coexpressing hrGFP at 200 uM after 24 hrs by propidium iodide staining-based flow cytometric analysis relative to control; format: cell-based; outline: as §1
HT-29 [13] = assay: Inhibition of TNFalpha-induced NF-kappaB activation expressed in human HT-29 cells coexpressing hrGFP at 400 uM after 24 hrs by propidium iodide staining-based flow cytometric analysis relative to control; format: cell-based; outline: as §1
HT-29 [14] = assay: Inhibition of NF-kappaB activation expressed in human HT-29 cells assessed as inhibition of TNFalpha-stimulated IL8 release at 400 uM after 24 hrs by flow cytometric analysis relative to control; format: cell-based; outline: as §3
HT-29 [15] = assay: Inhibition of NF-kappaB activation expressed in human HT-29 cells assessed as inhibition of TNFalpha-stimulated IL8 release at 200 uM after 24 hrs by flow cytometric analysis relative to control; format: cell-based; outline: as §3

Row | Compound | inhibition (Glycine max [1]) | IC50 [2] | NF-kappaB activity (% of TNF-alpha control) (HT-29 [3]) | solubility [4] | inhibition (Glycine max [5]) | inhibition (HT-29 [6]) | MNTC at 24 h [7] | Activity (HT-29 [8]) | inhibition (HT-29 [9]) | IC50 [10] | inhibition (HT-29 [11]) | inhibition (HT-29 [12]) | NF-kappaB activity (GFP-positive cells), % of TNF-alpha control (HT-29 [13]) | inhibition (HT-29 [14]) | inhibition (HT-29 [15])
1 | O=c1c(O)c(-c2ccc(O)c(O)c2)oc2cc(O)cc(O)c12 | 35% | – | – | – | – | – | – | – | – | – | – | – | – | – | –
2 | Cc1[nH]cnc1C(=O)N/N=C/c1no[n+]([O-])c1C | – | > 400 µM | 126% | Insoluble | 27% | 103% | 100 µM | Non-toxic | – | – | – | – | – | – | –
3 | O=C(N/N=C/c1c(-c2ccccc2)no[n+]1[O-])c1cccnc1 | – | 195 µM | – | – | 14% | – | 25 µM | Non-toxic | 138% | > 100 µM | 114% | – | – | – | –
4 | O=C1CCC(N2C(=O)c3ccccc3C2=O)C(=O)N1 (stereo unspecified) [THALIDOMIDE] | – | > 400 µM | 126% | – | – | 63% | 100 µM | Non-toxic | – | – | – | 114% | 116% | 57% | 77%
5 | Cc1c(/C=N/NC(=O)c2cccnc2)no[n+]1[O-] (mixture of isomers) | – | > 400 µM | 112% | Insoluble | 22% | 105% | 100 µM | Non-toxic | – | – | – | – | – | – | –

Source: ChEMBL document CHEMBL1955718, “Discovery of new orally effective analgesic and anti-inflammatory hybrid furoxanyl N-acylhydrazone derivatives” (Bioorg Med Chem, 2012)
